Bioassay records deposited in PubChem BioAssay by The Scripps Research Institute Molecular Screening Center.
OX1R antag-1: blocks the human orexin 1 receptor; O43613; OX1R-expressing cells, FRET antagonist read-out; inhibition, % at 6.6 µM; 1.8% of 330,000 active; in the data active means inhibition mostly above about 38%, no sharp cut-off; inactive means mostly below about 40%
GPR7 antag: human neuropeptides B/W receptor 1 antagonism; 1.1% of 290,000 active; inhibition, % at 4.4 µM; P48145; AID 1861; GPR7-expressing cells, fluorescence antagonist assay; in the data active means inhibition above about 16%, passing the limit was not always enough;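 further: cells stimulated with the agonist NPW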
Target sequence (P48145 whole entry, looked up): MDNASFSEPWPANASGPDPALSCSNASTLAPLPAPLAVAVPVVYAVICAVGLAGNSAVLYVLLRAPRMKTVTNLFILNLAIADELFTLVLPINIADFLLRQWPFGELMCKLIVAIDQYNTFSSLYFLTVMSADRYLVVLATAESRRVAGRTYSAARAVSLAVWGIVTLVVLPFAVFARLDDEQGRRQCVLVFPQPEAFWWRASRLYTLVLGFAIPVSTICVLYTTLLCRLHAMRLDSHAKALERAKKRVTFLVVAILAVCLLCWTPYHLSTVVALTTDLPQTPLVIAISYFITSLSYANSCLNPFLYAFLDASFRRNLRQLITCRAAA
OX1R antag-2: antagonists of human orexin 1 receptor; O43613; CHO/OX1R cells, Fluo-8 calcium fluorescence, orexin A; inhibition, % at 5 µM; 0.43% of 330,000 active;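 active means inhibition above its plate's threshold, mean inhibition of all tested compounds on the plate plus 3 SD, cut at about 37% in these data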
CHO parental Ca: signal in parental CHO cells, OX1R antagonist counter-screen; inhibition, % at 5.6 µM; 0.63% of 330,000 active; parental CHO-K1, ATP-induced calcium, Fluo-8 fluorescence;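 active means inhibition above that plate's mean sample inhibition plus 3 SD, cut at about 26% in these data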
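Test system: untransfected parental CHO cell line. Compound: one dose, 5.6 µM nominal. Detection: intracellular calcium via Fluo-8 no-wash fluorescent dye. Measure: % inhibition. Benchmarks: ATP-challenged DMSO wells low, unchallenged DMSO wells high.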
TAAR1 antag: human TAAR1 antagonism; CHO RD-HGA16 TAAR1, Fluo-8 calcium fluorescence, antagonist; inhibition, % at 3 µM; AID 624466; 1.5% of 360,000 active; Q96RJ0;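 active means inhibition above a per-plate cutoff, the mean inhibition of test compounds on that plate plus 3 SD, cut at about 49% in these data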
Target sequence (Q96RJ0 whole entry, looked up): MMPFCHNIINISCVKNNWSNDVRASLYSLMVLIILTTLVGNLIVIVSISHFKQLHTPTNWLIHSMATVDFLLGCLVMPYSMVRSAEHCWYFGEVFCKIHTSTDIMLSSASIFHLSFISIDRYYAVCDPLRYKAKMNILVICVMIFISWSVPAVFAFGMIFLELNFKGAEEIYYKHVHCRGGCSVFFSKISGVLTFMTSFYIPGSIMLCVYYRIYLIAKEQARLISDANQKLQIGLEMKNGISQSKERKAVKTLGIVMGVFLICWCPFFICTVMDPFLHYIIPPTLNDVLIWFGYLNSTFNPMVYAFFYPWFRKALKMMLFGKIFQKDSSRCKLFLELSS
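Assay system: RD-HGA16 CHO cells with stable hTAAR1 and Gα16 / Reagent: EC80 β-phenethylamine stimulus / Doses: 3 µM, single point / Timing: dye loading 75 min at 37 °C, then 30 min room temperature / Measured by: Fluo-8 intracellular calcium dye fluorescence, real-time kinetic reads / Controls: vehicle wells and EC80 agonist wells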
TAAR1 agonist: agonists of human TAAR1; Q96RJ0; CHO RD-HGA16 TAAR1, Fluo-8 calcium fluorescence; vehicle wells 0%, saturating PEA agonist 100%; activation, % at 3 µM; 0.99% of 360,000 active;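 active means activation above the mean activation of all test compounds in the run plus 3 SD, cut at about 38% in these data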
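Benchmarks: low control DMSO, high control PEA (EC100); System: CHO RD-HGA16 cells carrying human TAAR1 plus Gα16; Detection: Fluo-8 fluorescence, 5 s baseline then 140 s kinetic read; Schedule: 17-24 h plating, Fluo-8 75 min 37 °C, 30 min RT; Read-out basis: % activation from peak over basal fluorescence ratio, DMSO-to-PEA scaled.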
A number is an active result. Only some compounds are listed: those with a hit (about 4.6% of all), similar ones and a draw of the others.

For CC(=O)N[C@@H](Cc1c[nH]c2ccccc12)C(=O)OCC(=O)Nc1ccc(Cl)c(S(=O)(=O)N(C)C)c1 the results were OX1R antag-1 54, GPR7 antag inactive, OX1R antag-2 inactive, CHO parental Ca inactive, TAAR1 antag inactive and TAAR1 agonist inactive.
Screening COc1ccccc1N(C)S(=O)(=O)c1ccc(C(=O)Nc2cccc(S(=O)(=O)N3CCOCC3)c2)cc1 returned TAAR1 antag inactive and TAAR1 agonist inactive.
`N=C(N)SCCc1cccc(CCSC(=N)N)c1` gave OX1R antag-1 inactive, OX1R antag-2 inactive, CHO parental Ca inactive, TAAR1 antag inactive and TAAR1 agonist inactive.
O=C(CN1CCN(c2ccc(F)cc2)CC1)Nc1ccccc1C(=O)NCCc1ccccc1 was read as OX1R antag-1 inactive, OX1R antag-2 inactive, CHO parental Ca inactive, TAAR1 antag inactive and TAAR1 agonist inactive.
For CCC(CC)c1nnc(NC(=O)c2cc([N+](=O)[O-])ccc2N2CCOCC2)s1 the results were OX1R antag-1 inactive, OX1R antag-2 inactive, CHO parental Ca inactive, TAAR1 antag inactive and TAAR1 agonist inactive.
`O=C(O)C(Cc1c[nH]c2ccccc12)NS(=O)(=O)c1cccc2nsnc12` (stereo unspecified) gave OX1R antag-1 61, GPR7 antag inactive, OX1R antag-2 inactive, CHO parental Ca inactive, TAAR1 antag inactive and TAAR1 agonist inactive.
`Cc1ccc(C)c(S(=O)(=O)N2CCCCC2CCNC(=O)C(=O)NCc2ccco2)c1` (stereo unspecified) gave OX1R antag-1 41.1, OX1R antag-2 inactive, CHO parental Ca inactive, TAAR1 antag inactive and TAAR1 agonist inactive.
Screening Cc1ccc(C)c(S(=O)(=O)N2CCCOC2CNC(=O)C(=O)NCCc2ccccc2)c1 (stereo unspecified) returned OX1R antag-1 54.0, GPR7 antag inactive, OX1R antag-2 inactive, CHO parental Ca inactive, TAAR1 antag inactive and TAAR1 agonist inactive.
`NC(Cc1ccc(Cl)cc1)c1csc(Nc2ccc(C(F)(F)F)cn2)n1` (stereo unspecified) gave TAAR1 antag inactive and TAAR1 agonist 45.1.
Screening Cc1ccc(S(=O)(=O)N2CCCN(c3nc4cc(C)ccc4cc3C#N)CC2)cc1 returned OX1R antag-1 48, GPR7 antag inactive, OX1R antag-2 inactive, CHO parental Ca inactive, TAAR1 antag inactive and TAAR1 agonist inactive.
For CCC1Oc2ccc(C)cc2N(CC(=O)NCCc2ccc(OC)c(OC)c2)C1=O (stereo unspecified) the results were OX1R antag-1 62, GPR7 antag inactive, OX1R antag-2 inactive, CHO parental Ca inactive, TAAR1 antag inactive and TAAR1 agonist inactive.
For Cc1coc2c(C)c3oc(=O)c(CCC(=O)N[C@@H](C)C(=O)N[C@@H](Cc4ccccc4)C(=O)O)c(C)c3cc12 the results were OX1R antag-1 44.8, GPR7 antag inactive, OX1R antag-2 inactive, CHO parental Ca inactive, TAAR1 antag inactive and TAAR1 agonist inactive.
O=C(Nc1ccccc1)Nc1cc([N+](=O)[O-])ccc1F was read as OX1R antag-1 inactive, GPR7 antag inactive, OX1R antag-2 inactive, CHO parental Ca inactive, TAAR1 antag inactive and TAAR1 agonist 41.
`O=C1CCCC(O)=C1N=Nc1c(Cl)cc(C(F)(F)F)cc1Cl` gave OX1R antag-1 inactive, GPR7 antag inactive, OX1R antag-2 inactive, CHO parental Ca inactive, TAAR1 antag inactive and TAAR1 agonist inactive.
For O=C(CCN1C(=O)c2ccc([N+](=O)[O-])cc2C1=O)Nc1nccs1 the results were OX1R antag-1 72, GPR7 antag inactive, OX1R antag-2 inactive, CHO parental Ca inactive, TAAR1 antag inactive and TAAR1 agonist inactive.
`COC(=O)c1cccc(NC(=O)CCSc2ccc(Cl)cc2)c1C` gave OX1R antag-1 inactive, GPR7 antag inactive, OX1R antag-2 inactive, CHO parental Ca inactive, TAAR1 antag 91.3 and TAAR1 agonist 77.4.
`CCC(C)C(CO)NCCCn1cnc2c(OCc3ccccc3)ncnc21` (stereo unspecified) gave TAAR1 antag inactive and TAAR1 agonist inactive.
`Cc1cccn2c(=O)c3cc(C(=O)NC4CCCC4)c(=N)n(CCc4ccccc4)c3nc12` gave OX1R antag-1 inactive, GPR7 antag inactive, OX1R antag-2 inactive, CHO parental Ca inactive, TAAR1 antag inactive and TAAR1 agonist inactive.
CC(C)C(c1nnnn1Cc1ccc(F)cc1)N1CCN(C2CCCC2)CC1 (stereo unspecified) was read as OX1R antag-1 inactive, GPR7 antag inactive, OX1R antag-2 inactive, CHO parental Ca inactive, TAAR1 antag inactive and TAAR1 agonist inactive.
`Nc1nc(-c2ccccc2)cc(N2CCCCC2)n1` gave OX1R antag-1 inactive, GPR7 antag 14, OX1R antag-2 inactive, CHO parental Ca inactive, TAAR1 antag inactive and TAAR1 agonist inactive.
Screening COc1ccc(C)cc1NC(=O)C(=O)NNC(=O)COc1ccc(Cl)cc1 returned OX1R antag-1 inactive, GPR7 antag inactive, OX1R antag-2 inactive, CHO parental Ca 35, TAAR1 antag inactive and TAAR1 agonist inactive.
`Cc1cc2c(c(=O)o1)[C@@]1(C(=O)N(C)c3ccc([N+](=O)[O-])cc31)C1=C(CCCC1=O)O2` gave TAAR1 antag inactive and TAAR1 agonist inactive.
Cc1ccc(NC(=O)CSc2n[nH]c(C)c2[N+](=O)[O-])cc1C was read as OX1R antag-1 inactive, GPR7 antag inactive, OX1R antag-2 inactive, CHO parental Ca inactive, TAAR1 antag inactive and TAAR1 agonist inactive.
COc1ccc(C(CNC(=O)C2CCN(S(=O)(=O)c3ccc(F)cc3)CC2)N(C)C)cc1 (stereo unspecified) was read as OX1R antag-1 inactive, GPR7 antag inactive, OX1R antag-2 inactive, CHO parental Ca inactive, TAAR1 antag inactive and TAAR1 agonist inactive.
Screening O=S(=O)(NCC1CCCO1)c1ccc(-c2ccc(Cl)cc2)cc1 (stereo unspecified) returned OX1R antag-1 inactive, GPR7 antag inactive, OX1R antag-2 inactive, CHO parental Ca 35.9, TAAR1 antag inactive and TAAR1 agonist inactive.
COc1ccc([N+](=O)[O-])c(S(=O)(=O)c2ccc(Cl)cc2)n1 was read as OX1R antag-1 inactive, GPR7 antag inactive, OX1R antag-2 inactive, CHO parental Ca 46, TAAR1 antag inactive and TAAR1 agonist inactive.
CCOC(=O)c1cc2c(=O)n3ccccc3nc2n(Cc2ccco2)c1=NC(=O)c1ccccc1OCC was read as OX1R antag-1 38, GPR7 antag inactive, OX1R antag-2 inactive, CHO parental Ca inactive, TAAR1 antag inactive and TAAR1 agonist inactive.
For Cc1c(C(=O)NCc2ccc(F)cc2)sc(=O)n1Cc1ccccc1F the results were TAAR1 antag inactive and TAAR1 agonist inactive.
For CC(C)n1c(=O)nc(-c2ccccc2)c2cc3c(cc21)OCO3 the results were TAAR1 antag inactive and TAAR1 agonist inactive.
Screening CC(C)NC(=O)N(C)C[C@H]1Oc2cc(C#Cc3ccc(F)cc3)ccc2S(=O)(=O)N([C@H](C)CO)C[C@H]1C returned TAAR1 antag inactive and TAAR1 agonist inactive.
Screening CCOc1ccccc1NC(=O)CCNS(=O)(=O)c1cccc2nsnc12 returned OX1R antag-1 67, GPR7 antag inactive, OX1R antag-2 inactive, CHO parental Ca inactive, TAAR1 antag inactive and TAAR1 agonist inactive.
